One may read the IC50 as the midpoint of a concentration-inhibition curve.

This note sets out measurements from article PMC9930943 (Asian Pacific Journal of Cancer Prevention : APJCP, 2022).

One assay concerns AGO1522 cells. Put plainly: MTT cell viability assay, AGO1522. Format: cell-based, human. The following applies: for IC50: Homo sapiens, Skin fibroblast. The essentials: (§1)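 U-87MG (RPMI-1640, 7.5 × 10³ cells/well, 24 h attachment) and AGO1522 (low-glucose DMEM) grown with 10% FBS and pen/strep at 37°C, 5% CO₂. DMSO stocks diluted in medium to 3, 6.25, 12.5, 25, 50 and 100 µM, for 24 and 48 h. MTT 5 mg/ml for 4 h, formazan dissolved in DMSO, A570 nm. Viability relative to untreated cells; IC50 calculated. Triplicates, three experiments.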
(Tetrazolium assays rely on reduction of a dye to a coloured formazan, in cell work by metabolically active cells.)

Assay [1] concerns U-87MG cells. The experiment in a line: PI staining cell cycle analysis by flow cytometry. The following applies: 11.91 µM, 24 hours. It counts as cell-based, human. The essentials:
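6 × 10⁵ U-87MG cells/well attached for 24 h, then given 11.91 µM for 24 h. Detached with trypsin-EDTA at 37°C for 2 min, fixed in cold 70% ethanol for 1 h. Stained 30 min at RT in the dark in 1 ml 0.1% sodium citrate with 0.05 mg PI and 50 µg RNase. Sub-G1, G0/G1, S and G2/M percentages by flow cytometry.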
(In general: Flow cytometry measures light scatter and fluorescence of single cells or particles in a stream.)

Assay [2] has as its system intracellular ROS in U-87MG cells. Put plainly: Intracellular ROS assay with DCFH-DA probe. Format: cell-based, human. To be noted: 11.91 M (so in the source), 12 hours, P < 0.01. The method in brief: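 6 × 10⁵ U-87MG cells/well attached for 24 h, then given 11.91 µM for 12 h. Loaded with DCFH-DA (10 µM final) in serum-free medium for 30 min at 37°C in the dark and washed twice with RPMI 1640. DCF fluorescence of 1 × 10⁴ cells read on a fluorescence plate reader as RFU. Three independent experiments.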

Assay [3] relates to caspase-3 activity in U-87MG cells. The experiment in a line: Caspase-3/CPP32 fluorometric activity assay. The following applies: 11.91 µM, 24 hours (method: 12 hours), P<0.01. It counts as cell-based, human.
Assay [4] has as its system U-87MG cells. Put plainly: MTT cell viability assay, U-87MG. Format: cell-based. The following applies: Homo sapiens. The method in brief:
as §1

Setting [5] is: 24 h, read-out: IC50 U-87MG 24 hours.
[6] abbreviates: 48 h, read-out: IC50 U-87MG 48 hours.
[7] abbreviates: 24 h, read-out: IC50 AGO1522 24 hours.
[8] abbreviates: 48 h, read-out: IC50 AGO1522 48 hours.

Where two headings read alike, the source gives them in different places.

As to “5-(6-bromo-2-chloroquinolin-3-yl)-9a-hydroxy-8,8-dimethyl-4-nitro-2,3,5,5a,7,8,9,9a-octahydroimidazo[1,2-a]quinolin-6(1H)-one [5c]”, the “effects on normal skin cells of AGO1522” value with AGO1522 cells (AGO1522 cells, in words) is on record as “minimal effects”. For the same molecule, the “cells in G1” value in the assay on U-87MG cells [1] amounted to 41%. Further, the “level of ROS compared to unexposed cells” value in assay [2] was “significantly higher”. The “caspase 3 activation compared to unexposed cells” value in assay [3] is “significant increase”.

Take `O=c1[nH]c(O)c(C2C([N+](=O)[O-])=C3NCCN3c3nc4cc(Cl)ccc4cc32)c(=O)[nH]1` (stereo not drawn) [5e, 5-(9-chloro-4-nitro-1,2,3,5-tetrahydrobenzo[g]imidazo[1,2-a] [1,8]naphthyridin-5-yl) -6-hydroxypyrimidine-2,4 (1H, 3H) -dione]: the IC50 with U-87MG cells [4] (setting [5]) was determined as 22.6 ± 0.84 µM; in the assay on U-87MG cells [4] (setting [6]), 16.3 ± 1.03 µM; in the assay with AGO1522 cells (setting [7]) it was 43 ± 0.89 µM; with AGO1522 cells (setting [8]), 22.9 ± 0.95 µM.

Consider `CC(=O)O[C@H]1C(=O)[C@@]2(C)[C@H]([C@H](OC(=O)c3ccccc3)[C@]3(O)C[C@H](OC(=O)[C@H](O)[C@@H](NC(=O)c4ccccc4)c4ccccc4)C(C)=C1C3(C)C)[C@]1(OC(C)=O)CO[C@@H]1C[C@@H]2O` [Paclitaxel, reference compound], for which the IC50 with U-87MG cells [4] (setting [5]) is 17.4 ± 0.85 µM; in the assay on U-87MG cells [4] (setting [6]) it was 42.2 ± 0.78 µM; in the assay on AGO1522 cells (setting [7]), 42.9 ± 1.42 µM; with AGO1522 cells (setting [8]), 25.8 ± 1.09 µM.
